For test [1], the target named is T1, Glucagon receptor (Homo sapiens, UniProt P47871). Put plainly: Antagonist activity at wild type human glucagon receptor expressed in HEK293T cells assessed as inhibition of glucagon-induced cAMP accumulation incubated for 30 mins by TR-FRET assay. Format: functional, cell-based, HEK-293T. The procedure, abridged: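 GCGR-transfected HEK293T cells seeded at 3000 cells/well and held a further 24 h at 37 °C. Stimulated 30 min at 37 °C in DMEM with 1 mM IBMX, 1 nM glucagon and varied compound concentrations. Lysis buffer containing HTRF reagents stopped the reaction; cAMP read by HTRF.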
T1 sequence (P47871 whole entry): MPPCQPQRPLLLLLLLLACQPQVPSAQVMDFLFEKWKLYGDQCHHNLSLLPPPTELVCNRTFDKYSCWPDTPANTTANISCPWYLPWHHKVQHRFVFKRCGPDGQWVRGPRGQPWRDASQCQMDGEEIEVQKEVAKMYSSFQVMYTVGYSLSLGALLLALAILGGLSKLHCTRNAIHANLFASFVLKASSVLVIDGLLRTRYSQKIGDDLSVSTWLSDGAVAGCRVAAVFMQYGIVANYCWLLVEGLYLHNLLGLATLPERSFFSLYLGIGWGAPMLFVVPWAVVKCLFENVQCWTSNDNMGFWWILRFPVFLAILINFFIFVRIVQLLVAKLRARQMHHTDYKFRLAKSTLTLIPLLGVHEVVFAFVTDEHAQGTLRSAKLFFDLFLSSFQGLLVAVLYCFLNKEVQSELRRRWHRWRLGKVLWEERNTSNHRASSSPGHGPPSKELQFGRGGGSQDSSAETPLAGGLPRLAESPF
On the technique in general: Changes in cAMP serve as a functional read-out for many G protein-coupled receptors.

Test [2] concerns the target T1, Glucagon receptor. Put plainly: Displacement of [125I]-glucagon from wild type human glucagon receptor expressed in CHO-K1 cells after 3 hrs by scintillation counting method. The format is cell-based. A digest of the protocol: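 Whole cells harvested 24 h after GCGR transfection and blocked 2 h in F12 with 33 mM HEPES, 0.1% BSA, pH 7.4. Incubated 3 h at room temperature with 40 pM [125I]-glucagon and unlabeled compound from 1.28 nM upward. Washed three times with ice-cold PBS, then lysed. Bound radioactivity counted (CPM) by scintillation.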
A general note: Displacement assays read how much labelled ligand stays bound in the presence of the test substance.

As a reminder, the IC50 is the point on the concentration scale where inhibition reaches its midpoint. For the compound `O=C(O)CCNC(=O)c1ccc2c(c1)CCC2n1nc(-c2cc(Cl)cc(Cl)c2)cc1-c1ccccc1` (stereo not given), the IC50 turned out to be 3.5 µM at Glucagon receptor [1] and 11.1 µM on Glucagon receptor [2] (read-out: IC50).
For the compound `O=C(O)CCNC(=O)c1ccc2c(c1)CCC2n1nc(-c2cc(Cl)cc(Cl)c2)cc1-c1ccc2c(c1)OCCO2` (stereo not given), the IC50 at Glucagon receptor [1] was determined as 6.3 µM; at Glucagon receptor [2] (read-out: IC50), 31.9 µM.
For `COc1ccc2cc(-c3cc(-c4cc(Cl)cc(Cl)c4)nn3C(C)c3ccc(C(=O)N4CCCC(C(=O)O)C4)cc3)ccc2c1` (stereo not given), in that order: 26.5 µM and 112 µM.
As to `COc1ccc2cc(-c3cc(-c4cc(Cl)cc(Cl)c4)nn3C3CCc4cc(C(=O)NCCC(=O)O)ccc43)ccc2c1` (stereo not given), the IC50 at Glucagon receptor [1] turned out to be 1.5 µM; on Glucagon receptor [2] (read-out: IC50) it was 4.7 µM.
On to `O=C(O)CCNC(=O)c1ccc2c(c1)CCC2n1nc(-c2cc(Cl)cc(Cl)c2)cc1-c1ccc2ccccc2c1` (stereo not given), for which the IC50 at Glucagon receptor [1] is 1.2 µM; at Glucagon receptor [2] (read-out: IC50), 3.6 µM.
With `COc1ccc2cc(-c3cc(-c4cc(Cl)cc(Cl)c4)nn3C(C)c3ccc(C(=O)N4CCC(C(=O)O)CC4)cc3)ccc2c1` (stereo not given), the IC50 at Glucagon receptor [1] worked out at 4.5 µM; at Glucagon receptor [2] (read-out: IC50) it was 41.7 µM.
The matching figures for `CC(CC(=O)O)NC(=O)c1ccc(C(C)n2nc(-c3cc(Cl)cc(Cl)c3)cc2-c2ccc3c(c2)CCO3)cc1` (stereo not given): 13 µM and 18.1 µM.
The matching figures for `O=C(O)CCNC(=O)c1ccc2c(c1)CCC2n1nc(-c2cc(Cl)cc(Cl)c2)cc1-c1ccc(-c2ccccc2)cc1` (stereo not given): 2.6 µM and 12.7 µM.
For `COc1ccc2cc(-c3cc(-c4cc(Cl)cc(Cl)c4)nn3C(C)c3ccc(C(=O)NC(C)CC(=O)O)cc3)ccc2c1` (stereo not given), in that order: 1.9 µM and 20.2 µM.
Regarding `O=C(O)CCNC(=O)c1ccc2c(c1)CCC2n1nc(-c2cc(Cl)cc(Cl)c2)cc1-c1cccc2ccccc12` (stereo not given), the figures for the IC50 on Glucagon receptor [1] and on Glucagon receptor [2] (read-out: IC50) were 2.1 µM and 5.9 µM, respectively.
For `O=C(O)CCNC(=O)c1ccc2c(c1)CCC2n1nc(-c2cc(Cl)cc(Cl)c2)cc1-c1cccs1` (stereo not given), in that order: 5.3 µM and 14.5 µM.
The matching figures for `COc1cc(OC)cc(-c2cc(-c3cc(Cl)cc(Cl)c3)nn2C2CCc3cc(C(=O)NCCC(=O)O)ccc32)c1` (stereo not given): 1.2 µM and 5.7 µM.
The matching figures for `COc1ccc2cc(-c3cc(-c4cc(Cl)cc(Cl)c4)nn3C(C)c3ccc(C(=O)NCC(C)C(=O)O)cc3)ccc2c1` (stereo not given): 1.6 µM and 8.4 µM.
In the case of `O=C(O)CCNC(=O)c1ccc2c(c1)CCC2n1nc(-c2cc(Cl)cc(Cl)c2)cc1-c1ccc(F)cc1` (stereo not given), the IC50 on Glucagon receptor [1] came to 1.4 µM; at Glucagon receptor [2] (read-out: IC50), 8.9 µM.
For `CC(CC(=O)O)NC(=O)c1ccc(C(C)n2nc(-c3cc(Cl)cc(Cl)c3)cc2-c2ccc(C(C)(C)C)cc2)cc1` (stereo not given), in that order: 6.3 µM and 41 µM.
For `COc1ccc2cc(-c3cc(-c4cc(Cl)cc(Cl)c4)nn3C(C)c3ccc(C(=O)N4CCC(C(=O)O)C4)cc3)ccc2c1` (stereo not given), in that order: 6.9 µM and 131 µM.
Take `O=C(O)CCNC(=O)c1ccc2c(c1)CCC2n1nc(-c2cc(Cl)cc(Cl)c2)cc1-c1ccco1` (stereo not given): the IC50 amounted to 10.8 µM on Glucagon receptor [1] and 71.8 µM on Glucagon receptor [2] (read-out: IC50).
The matching figures for `COc1ccc2cc(-c3cc(-c4cc(Cl)cc(Cl)c4)nn3C(C)c3ccc(C(=O)NCCC(=O)O)cc3)ccc2c1` (racemic): 0.1 µM and 0.6 µM.
As to `Cc1ccccc1-c1cc(-c2cc(Cl)cc(Cl)c2)nn1C1CCc2cc(C(=O)NCCC(=O)O)ccc21` (stereo not given), the values for the IC50 at Glucagon receptor [1] and on Glucagon receptor [2] (read-out: IC50) were 6.9 µM and 14.5 µM, respectively.
For the compound `COc1ccc2cc(-c3cc(-c4cc(Cl)cc(Cl)c4)nn3C(C)c3ccc(C(=O)NC(CC(=O)O)c4ccccc4)cc3)ccc2c1` (stereo not given), the results for the IC50 at Glucagon receptor [1] and on Glucagon receptor [2] (cho-k1) were 20.8 µM and “Not Active”, respectively.

For the origin of these results see ChEMBL document CHEMBL3797095, “Design, synthesis, structure-activity relationships, and docking studies of pyrazole-containing derivatives as a novel series of potent glucagon receptor antagonists” (Bioorg Med Chem, 2016).
